Assay results taken from ChEMBL document CHEMBL4513216, “Probing the Open Global Health Chemical Diversity Library for Multistage-Active Starting Points for Next-Generation Antimalarials” (ACS Infect Dis, 2020).

Experiment: Toxicity liver stage against HepG2, at 10uM
Format: cell-based
Set-up: test concentration 10 uM, cell line HepG2-A16-CD81EGFP
Conditions: human, HepG2-A16-CD81EGFP cells; read-out: INHIBITION
Summary of the method: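 Uninfected HepG2-A16-CD81EGFP cells, 3 × 10^3 per well, 1536-well, plated on prespotted compound at 10 μM final, parasite-free screening media added to match infected plates; puromycin 10 μM positive, DMSO 0.5% negative; run in parallel with 48 h PbLuc assay at 37 °C, 5% CO2; viability by CellTiter-Glo luminescence, normalized to controls.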

## Cc1nc2cc(C(=O)N(CCC#N)CC3CCCO3)ccc2[nH]1 (stereo not drawn)
  cytotoxicity at 10 µM: -0.58%

## O=C(CCc1nc2cccnc2[nH]1)NCc1ccncc1
  cytotoxicity at 10 µM: 3.72%

## CS(=O)(=O)NCC1CCN(C(=O)Oc2ccccc2)CC1
  cytotoxicity at 10 µM: -151%

## COCC1CN(Cc2ccsc2)Cc2cnn(C)c21 (stereo not drawn)
  cytotoxicity at 10 µM: 5.58%

## COCC(C)(O)CNC(=O)COc1ccccc1OC (stereo not drawn)
  cytotoxicity at 10 µM: -12.2%

## O=C(c1ccc(=O)[nH]n1)N1CC(c2nc(Cc3ccccc3)no2)C1
  cytotoxicity at 10 µM: -19.3%

## O=S(=O)(NCC1(O)CCOc2ccccc21)c1ccc(Br)s1 (stereo not drawn)
  cytotoxicity at 10 µM: 1.43%

## Cc1ccoc1C(=O)N1CCO[C@H]2[C@H](OCC3CCOCC3)CC[C@@H]21
  cytotoxicity at 10 µM: -6.42%

## CC(C)CC(=O)N1CCN(C(=O)N(C)C)CC2(CC(=O)N(C)C2)C1 (stereo not drawn)
  cytotoxicity at 10 µM: -20.3%

## CN(C)[C@@H]1CN(C(=O)c2cc3cccc(F)c3[nH]2)C[C@H]1O
  cytotoxicity at 10 µM: -1.49%

## CC(C)NC(=O)C1(Cc2ccccc2-c2cncnc2)CCCNC1 (stereo not drawn)
  cytotoxicity at 10 µM: 3.67%

## O=C(O)c1cccc(CN2CCCC(Cc3ccn[nH]3)C2)c1 (stereo not drawn)
  cytotoxicity at 10 µM: 5.39%

## Cc1cc(C)n(C2CCN(S(C)(=O)=O)CC2)n1
  cytotoxicity at 10 µM: 15.7%

## c1ccc2ncc(CC3CCNCC3)cc2c1
  cytotoxicity at 10 µM: 1.8%

## COCC(=O)NC(CC(C)C)c1nc2cccnc2n1C (stereo not drawn)
  cytotoxicity at 10 µM: 15.2%

## CNC(=O)c1cnc(C)nc1CCNC(=O)CCc1ccccc1
  cytotoxicity at 10 µM: -0.0555%

## O=C(N[C@@H]1CC[C@@H](N2CCCC2)[C@@H]1O)c1cc2cccc(F)c2[nH]1
  cytotoxicity at 10 µM: 2.91%

## Cc1nc(O)c2nnn(C[C@H]3CCCN3C(=O)c3ccccc3C)c2n1
  cytotoxicity at 10 µM: -7.36%

## Cc1ccc(C)c(CC(=O)NC2CCCS(=O)(=O)C2)c1 (stereo not drawn)
  cytotoxicity at 10 µM: -7.52%

## COCCN(CCOC)C(=O)c1ccoc1C
  cytotoxicity at 10 µM: 6.72%

## CC(NCc1cccc(COC2CCCC2)c1)c1cnn(C)c1 (stereo not drawn)
  cytotoxicity at 10 µM: 4.34%

## CCn1nc2c(cc1=O)CN(CCOc1cccc(C#N)c1)CC2
  cytotoxicity at 10 µM: 4.67%

## CNC(=O)c1cc(NC(=O)NC2CC2)ccc1F
  cytotoxicity at 10 µM: 5.13%

## COC(=O)CCNC(=O)c1nnn(-c2ccccc2)c1C(F)(F)F
  cytotoxicity at 10 µM: -4.27%

## CCNc1cc2c(nn1)CCN(C(=O)C1COc3ccccc3C1)C2 (stereo not drawn)
  cytotoxicity at 10 µM: -4.83%

## COCc1ccc(C(=O)N2CCN(CCS(C)(=O)=O)CC2)cc1
  cytotoxicity at 10 µM: -1.33%

## CCCOC1CCCN(C(=O)c2ccnc(N3CCN(C)CC3)c2)C1 (stereo not drawn)
  cytotoxicity at 10 µM: -5.7%

## O=C(N1CCc2ccccc2CC1)C1(O)Cc2ccccc2C1
  cytotoxicity at 10 µM: 10.8%

## Cc1ccc(NC2CCN(C(=O)CCCc3ccccn3)CC2)nn1
  cytotoxicity at 10 µM: 16.4%

## c1ccc2c(c1)OCCCC2NCc1nnc2n1CCCCC2 (stereo not drawn)
  cytotoxicity at 10 µM: -0.044%

## COCC(NC(=O)c1cc(C)n(C)n1)c1cccc(C(F)(F)F)c1 (stereo not drawn)
  cytotoxicity at 10 µM: 9.43%

## CC(C)CCn1ccc(NC(=O)N2CCCC2CN2CCOCC2)n1 (stereo not drawn)
  cytotoxicity at 10 µM: -2.16%

## Cc1cn2c(n1)CCC(NC(=O)COCCOc1ccccc1)C2 (stereo not drawn)
  cytotoxicity at 10 µM: -4.44%

## COc1ccc(C2CCCCCN2S(N)(=O)=O)cc1 (stereo not drawn)
  cytotoxicity at 10 µM: 8.87%

## O=C(CN1CCN(c2ccnc3c(F)ccc(F)c23)CC1)NC1CC1
  cytotoxicity at 10 µM: -1.12%

## CC(NCCN1CCN(C(=O)C2CCCC2)CC1)c1nccs1 (stereo not drawn)
  cytotoxicity at 10 µM: -0.513%

## Cc1cc(Cl)ccc1NCc1cnn(C2CCS(=O)(=O)C2)c1 (stereo not drawn)
  cytotoxicity at 10 µM: 6.51%

## Cc1cnc(-c2nc(-c3cccc(CN4CCOCC4)c3)no2)cn1
  cytotoxicity at 10 µM: -4.21%

## CC(C)c1nnc(CN(C)C(c2ccccc2)c2ccc(F)cc2)o1 (stereo not drawn)
  cytotoxicity at 10 µM: 15.5%

## CC(=O)N1CCCN(C(=O)c2ccc(Sc3ccccn3)cc2)CC1
  cytotoxicity at 10 µM: 10.9%

## Cc1cc(OC(F)F)c(C(=O)N2CCC(N(C)C)CC2)s1
  cytotoxicity at 10 µM: 6.9%

## CC(CNC1CCN(Cc2ccncc2)CC1)c1ccc(F)cc1F (stereo not drawn)
  cytotoxicity at 10 µM: -9.73%

## CCc1ccc(C(=O)NCCCC2(C3OCCO3)CCOCC2)cc1
  cytotoxicity at 10 µM: 15.6%

## CC(C)NC(=O)C1CCN(C(C)C(=O)N2CCc3sccc3C2)CC1 (stereo not drawn)
  cytotoxicity at 10 µM: 5.52%

## COCCN1CCN(S(C)(=O)=O)Cc2cccnc21
  cytotoxicity at 10 µM: 5.7%

## O=C(c1ccco1)N1CCO[C@@H]2CNCC[C@@H]2C1
  cytotoxicity at 10 µM: -75.2%

## Cc1ncnc2c1CCN(C(=O)c1cccn1C)CC2
  cytotoxicity at 10 µM: -75.1%

## O=C(NCCNc1cccnc1)C(c1cccnc1)N1CCCC1 (stereo not drawn)
  cytotoxicity at 10 µM: 4.11%

## O=C1CCC2(CCCN(C(=O)C3CCCC3)C2)CN1CCc1c[nH]cn1 (stereo not drawn)
  cytotoxicity at 10 µM: -0.699%

## CC(C)c1nc(CN(C)C(=O)CCS(=O)(=O)c2ccccc2)no1
  cytotoxicity at 10 µM: -20.3%

## Cc1ncsc1CCN(C)C(=O)c1ccc(Cn2cnnn2)cc1
  cytotoxicity at 10 µM: -9.17%

## CCC(OC)C(=O)NCC1CCN(c2cnn(C)c(=O)c2)CC1 (stereo not drawn)
  cytotoxicity at 10 µM: 7.35%

## CN1CC2(CCCN(C(=O)c3cnc4ccc(F)cc4c3O)C2)OC1=O (stereo not drawn)
  cytotoxicity at 10 µM: 6.25%

## Cc1ccc(CN2CCN(Cc3cc(C)n[nH]3)CC2CCO)cc1 (stereo not drawn)
  cytotoxicity at 10 µM: 1.13%

## COc1ccc(Cl)cc1C(=O)N1C[C@H](C(C)C)[C@@H](N)C1
  cytotoxicity at 10 µM: 1.17%

## OC1CCN(CCCn2ccnc2-c2c[nH]cn2)CC1
  cytotoxicity at 10 µM: -1.57%

## O=c1c(CN2CCOCC2)coc2ccc(Cl)cc12
  cytotoxicity at 10 µM: -3.73%

## COCCn1ccnc1C1CCCN(c2ncnc3c(C)csc23)C1 (stereo not drawn)
  cytotoxicity at 10 µM: 2.57%

## OCc1ccc(CN2CCC(n3cc(-c4ccc(F)cc4)nn3)CC2)o1
  cytotoxicity at 10 µM: 5.54%

## Cn1c(Cn2ccnc2)nnc1C1CCCN(CC(C)(C)C)C1 (stereo not drawn)
  cytotoxicity at 10 µM: 3.89%

## C/C=C(\C)CN1C[C@H](c2cccc(OC)c2)[C@@H](N)C1
  cytotoxicity at 10 µM: 3.49%

## CCC(O)CNC(=O)C1(N(C)Cc2ccccc2)Cc2ccccc2C1 (stereo not drawn)
  cytotoxicity at 10 µM: 7.62%

## Cc1nc(O)c2nnn(C[C@H]3CCCN3C(=O)CCC3CCCC3)c2n1
  cytotoxicity at 10 µM: 5.02%

## Cc1nc(CN2CCCC(c3cc(C(N)=O)[nH]n3)C2)oc1C (stereo not drawn)
  cytotoxicity at 10 µM: -31.2%

## CCC1c2ccsc2CCN1C(=O)NCc1ccnc(N(C)C)c1 (stereo not drawn)
  cytotoxicity at 10 µM: -11.9%

## CS(=O)(=O)NCC1CCCN(C(=O)CCCc2ccccc2)C1 (stereo not drawn)
  cytotoxicity at 10 µM: -2.78%

## Cc1nc(C)n(CC2CCCN(CC(=O)Nc3ccncc3)C2)n1 (stereo not drawn)
  cytotoxicity at 10 µM: -5.75%

## Cc1cc(NC(=O)NCC(CC(C)C)N2CCOCC2)n(C)n1 (stereo not drawn)
  cytotoxicity at 10 µM: -15%

## Cc1ccc(-c2nc(CN3CCCC3Cn3cncn3)co2)cc1 (stereo not drawn)
  cytotoxicity at 10 µM: -7.29%

## CC(O)CN1CCN(C(=O)c2cccn2Cc2ccccc2)CC1 (stereo not drawn)
  cytotoxicity at 10 µM: -8.87%

## CCn1c(CNCC2CCCN2c2cccnn2)nc2ccccc21 (stereo not drawn)
  cytotoxicity at 10 µM: -10.2%

## O=C(NCCNc1ncccn1)N1CCCC1
  cytotoxicity at 10 µM: -12.8%

## O=C(NCc1cccnc1-n1cncn1)c1ccc2c(c1)CCO2
  cytotoxicity at 10 µM: -14.2%

## Cc1ncc(C(=O)NCCNc2ncccc2C#N)s1
  cytotoxicity at 10 µM: -8.18%

## Cc1nc(CN(C)C2CCN(CCCOc3ccc(F)cc3)C2)no1 (stereo not drawn)
  cytotoxicity at 10 µM: -8.27%

## CCc1nc(CN(C)C2CCN(CCOc3ccccc3)C2)no1 (stereo not drawn)
  cytotoxicity at 10 µM: -34.6%

## CCn1c(CN2CCCN(C(=O)OC)CC2)nc2c(F)cccc21
  cytotoxicity at 10 µM: -8.6%

## O=C(Cc1ccc2c(c1)OCCO2)NC1CCCC1
  cytotoxicity at 10 µM: -3.07%

## Cc1ccc(-c2nc(CN3CCc4nn(C)c(=O)cc4C3)co2)cc1
  cytotoxicity at 10 µM: -11.6%

## CCN1CCn2c(C)cnc2C12CCN(C(=O)CC(C)C)CC2
  cytotoxicity at 10 µM: -5.93%

## CCOC(=O)[C@]12CCCN(Cc3ccco3)C[C@H]1CN(CCN(C)C)C2
  cytotoxicity at 10 µM: -17.9%

## COCc1cnc2n1CCN(Cc1cccnc1)C2C (stereo not drawn)
  cytotoxicity at 10 µM: -8.79%

## CCC(=O)N1CC[C@H]2[C@H](C[C@@H](CN3CCCC3)N2c2nccs2)C1
  cytotoxicity at 10 µM: 10.2%
